Test results taken from PMC8395708 (JACS Au, 2021).

Assays:
[1] = format: in vivo, C57BL/6JNarl mice; settings: mice, oral gavage 13.25 mg/kg
[2] = molecular target: bovine serum albumin (BSA) (Bos taurus, UniProt P02769); test: Reaction of DNIC-1 with bovine serum albumin; format: binding; settings: PBS pH 7.4, 37 °C, EPR
[3] = Effect of BSA or L-cysteine on degradation of DNIC-1 in PBS; format: physicochemical
How it was run: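 UV-vis stability: 25 μM test compound with 10 mg/mL BSA in PBS pH 7.4 at 37 °C under air. […] The same design was used with 150 μM L-cysteine instead of BSA, and with BSA under anaerobic conditions. Three independent experiments.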

[4] = NO release, Nitrate/Nitrite Colorimetric Assay; format: physicochemical; settings: degradation of BSA-bound DNIC, PBS pH 7.4
How it was run: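 25 μM test compound was left to degrade under air for 2 d in 50 mM phosphate pH 7.4, SIF or SGFsp, or with BSA in PBS pH 7.4. For nitrate/nitrite, 10 μL sample was diluted in kit buffer with enzyme cofactor and nitrate reductase for 1 h at room temperature. NO equivalents were calculated from 0–35 μM nitrite/nitrate standard curves.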

bovine serum albumin (BSA), sequence (P02769 25-607): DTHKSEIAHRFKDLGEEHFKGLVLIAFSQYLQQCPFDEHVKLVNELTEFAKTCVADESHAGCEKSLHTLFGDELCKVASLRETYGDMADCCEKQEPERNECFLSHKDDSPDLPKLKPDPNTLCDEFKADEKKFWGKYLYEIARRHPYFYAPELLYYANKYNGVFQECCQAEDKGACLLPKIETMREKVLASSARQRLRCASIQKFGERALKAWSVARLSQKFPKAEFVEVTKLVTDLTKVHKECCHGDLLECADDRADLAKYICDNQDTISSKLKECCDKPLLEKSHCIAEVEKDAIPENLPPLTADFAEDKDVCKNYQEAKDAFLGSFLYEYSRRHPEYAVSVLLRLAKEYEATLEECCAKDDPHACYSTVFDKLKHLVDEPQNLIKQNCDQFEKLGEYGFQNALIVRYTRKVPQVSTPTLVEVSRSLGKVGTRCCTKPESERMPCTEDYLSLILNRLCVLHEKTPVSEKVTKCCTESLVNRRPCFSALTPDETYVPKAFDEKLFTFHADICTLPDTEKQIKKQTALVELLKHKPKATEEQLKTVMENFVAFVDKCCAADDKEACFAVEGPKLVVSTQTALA

reaction time to plateau of BSA-bound DNIC formation [2]	Substance	half-life in the small intestine [1]	half-life of BSA-bound DNIC (UV-vis decay at 384 and 565 nm) ([3]; 25 μM DNIC-1 + 10 mg/mL BSA, PBS pH 7.4, aerobic, 37 °C)	half-life of BSA-bound DNIC (decay of EPR signal) ([3]; 25 μM DNIC-1 + 50 mg/mL BSA, PBS pH 7.4, aerobic, 37 °C, EPR)	stability under anaerobic condition ([3]; 10 mg/mL BSA, PBS pH 7.4, 37 °C, 24 h, anaerobic)	released nitric oxide [4]
	[(NO)2Fe(SR)(mucin)] (R = CH2CH2OH) [mucin-bound DNIC]	3.0 ± 0.6 h				
15 min	[(NO)2Fe(SR)(BSA)] (R = CH2CH2OH) [BSA-bound DNIC]		3.5 ± 0.3 h	3.5 ± 0.2 h	No change of the UV–vis spectra	~1.4 equiv
